According to ChEMBL document CHEMBL1136635, “Modification of the N-terminus of peptidomimetic protein tyrosine phosphatase 1B (PTP1B) inhibitors: identification of analogues with cellular activity” (Bioorg Med Chem Lett, 2003):

Biological target: Receptor-type tyrosine-protein phosphatase F (Homo sapiens) (UniProt P10586)
Experiment: Inhibitory activity against phosphatase (LAR) at a concentration of 100 uM
Procedure, shortened: (§1)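 Purified recombinant human enzyme constructs; PTP1B is a C-terminally truncated soluble form, tested alongside LAR and SHP-2. Activity is read as the initial rate of p-nitrophenyl phosphate (pNPP) hydrolysis and reported as percent inhibition. PTP1B is tested at 100, 10 and 1 µM, or 10 and 1 µM in the salicylate series; LAR and SHP-2 at 100 µM.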

Chain of Receptor-type tyrosine-protein phosphatase F (Homo sapiens) (P10586 whole entry): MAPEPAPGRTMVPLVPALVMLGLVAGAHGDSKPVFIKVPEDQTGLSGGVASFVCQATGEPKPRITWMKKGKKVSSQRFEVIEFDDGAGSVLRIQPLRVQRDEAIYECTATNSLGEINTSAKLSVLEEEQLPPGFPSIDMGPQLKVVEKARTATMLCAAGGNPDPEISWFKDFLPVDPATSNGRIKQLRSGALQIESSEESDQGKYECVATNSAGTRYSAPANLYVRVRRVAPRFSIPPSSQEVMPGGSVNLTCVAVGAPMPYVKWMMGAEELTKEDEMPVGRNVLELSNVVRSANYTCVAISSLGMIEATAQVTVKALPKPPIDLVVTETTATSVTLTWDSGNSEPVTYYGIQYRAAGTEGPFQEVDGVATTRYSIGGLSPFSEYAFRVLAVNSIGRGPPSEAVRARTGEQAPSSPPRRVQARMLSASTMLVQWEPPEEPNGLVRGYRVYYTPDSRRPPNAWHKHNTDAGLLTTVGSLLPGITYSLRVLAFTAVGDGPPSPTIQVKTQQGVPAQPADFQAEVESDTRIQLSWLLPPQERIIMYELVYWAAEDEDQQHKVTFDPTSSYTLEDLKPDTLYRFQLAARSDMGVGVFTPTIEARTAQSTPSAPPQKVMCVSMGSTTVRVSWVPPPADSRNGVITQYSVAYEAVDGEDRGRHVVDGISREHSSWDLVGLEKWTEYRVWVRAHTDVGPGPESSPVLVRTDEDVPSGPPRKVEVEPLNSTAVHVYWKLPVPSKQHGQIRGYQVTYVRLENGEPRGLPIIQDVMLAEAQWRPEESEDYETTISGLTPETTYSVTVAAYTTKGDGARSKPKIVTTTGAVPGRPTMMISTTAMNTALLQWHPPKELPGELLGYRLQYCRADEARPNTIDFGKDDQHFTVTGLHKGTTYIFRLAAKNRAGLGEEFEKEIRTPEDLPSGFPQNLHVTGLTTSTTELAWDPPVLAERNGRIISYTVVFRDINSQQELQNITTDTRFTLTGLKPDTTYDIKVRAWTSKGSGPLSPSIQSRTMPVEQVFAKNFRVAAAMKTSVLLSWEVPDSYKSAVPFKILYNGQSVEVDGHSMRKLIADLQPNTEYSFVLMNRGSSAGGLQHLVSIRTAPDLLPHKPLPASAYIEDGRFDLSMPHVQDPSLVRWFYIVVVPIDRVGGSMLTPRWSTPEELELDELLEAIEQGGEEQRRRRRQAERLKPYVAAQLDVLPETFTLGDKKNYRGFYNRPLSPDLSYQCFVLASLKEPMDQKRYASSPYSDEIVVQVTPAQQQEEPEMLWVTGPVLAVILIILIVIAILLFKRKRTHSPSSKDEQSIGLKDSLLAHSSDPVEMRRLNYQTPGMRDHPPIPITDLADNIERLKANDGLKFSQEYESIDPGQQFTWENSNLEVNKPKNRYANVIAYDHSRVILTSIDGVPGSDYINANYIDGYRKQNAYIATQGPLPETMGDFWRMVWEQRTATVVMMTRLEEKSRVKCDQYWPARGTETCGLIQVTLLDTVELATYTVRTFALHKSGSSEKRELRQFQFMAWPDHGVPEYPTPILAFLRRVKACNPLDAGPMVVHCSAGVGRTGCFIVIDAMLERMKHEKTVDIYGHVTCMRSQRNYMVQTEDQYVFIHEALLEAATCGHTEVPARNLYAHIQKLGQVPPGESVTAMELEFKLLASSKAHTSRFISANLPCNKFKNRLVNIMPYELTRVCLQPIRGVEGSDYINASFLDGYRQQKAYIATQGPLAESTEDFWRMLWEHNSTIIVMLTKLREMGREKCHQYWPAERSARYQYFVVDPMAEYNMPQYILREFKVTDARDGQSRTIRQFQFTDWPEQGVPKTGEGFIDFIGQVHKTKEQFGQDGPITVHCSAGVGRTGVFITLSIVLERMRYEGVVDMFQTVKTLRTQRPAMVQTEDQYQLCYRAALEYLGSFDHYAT

Which inhibition does the source give for `CCCCCNC(=O)[C@H](Cc1ccc(OCC(=O)O)c(C(=O)O)c1)NC(=O)[C@H](Cc1ccccc1)NC(=O)CSc1c[nH]nn1` here?
Its inhibition is 0%.

For `CCCCCNC(=O)[C@H](Cc1ccc(OCC(=O)O)c(C(=O)O)c1)NC(=O)[C@H](Cc1ccc(O)cc1)NC(=O)OC(C)(C)C`, which inhibition is on record?
Its inhibition is 0%.

Which inhibition does the source give for `CCCCCNC(=O)[C@H](Cc1ccc(OCC(=O)O)c(C(=O)O)c1)NC(=O)[C@H](Cc1ccccc1)NC(=O)C[S+]([O-])c1nc[nH]n1` (some centres undefined) here?
Its inhibition is 0%.

For `CCCCCNC(=O)[C@H](Cc1ccc(OCC(=O)O)c(C(=O)O)c1)NC(=O)[C@H](C)NC(=O)OC(C)(C)C`, which inhibition is on record?
The inhibition was 4%.

Which inhibition does the source give for `CCCCCNC(=O)[C@H](Cc1ccc(OCC(=O)O)c(C(=O)O)c1)NC(=O)[C@H](Cc1ccccc1)NC(=O)Cc1ccc(O)cc1` here?
The inhibition was 7%.

For `CCCCCNC(=O)[C@H](Cc1ccc(OCC(=O)O)c(C(=O)O)c1)NC(=O)[C@H](Cc1ccccc1)NC(C)=O`, which inhibition is on record?
The inhibition was 0%.

Which inhibition does the source give for `CCCCCNC(=O)[C@H](Cc1ccc(OCC(=O)O)c(C(=O)O)c1)NC(=O)[C@H](COCOC)NC(=O)OC(C)(C)C` here?
Its inhibition is 2%.

Tested on: not listed separately
Experiment: Uptake of 2-DOG (2-deoxyglucose) into L6 myocytes in the presence of half-maximal concentration of insulin at 100 uM
Assay type: functional, Rattus norvegicus
Procedure, shortened: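 L6 myotubes are exposed to compound at 100 µM with 10 nM insulin, a dose eliciting about 50% of maximal uptake. The initial rate of 2-[3H]deoxyglucose uptake is measured, with L-[14C]glucose marking extracellular space, and normalized to recovered lysate protein. Net insulin-dependent transport with inhibitor is expressed as a percent of that without inhibitor.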

With `CCCCCNC(=O)[C@H](Cc1ccc(OCC(=O)O)c(C(=O)O)c1)NC(=O)[C@H](Cc1ccccc1)NC(=O)CSc1c[nH]nn1` as the compound, how does the “Control Uptake” value read?
The value was 86%.

Which “Control Uptake” value does the source give for `CCCCCNC(=O)[C@H](Cc1ccc(OCC(=O)O)c(C(=O)O)c1)NC(=O)[C@H](Cc1ccc(O)cc1)NC(=O)OC(C)(C)C` here?
The value was 115%.

With `CCCCCNC(=O)[C@H](Cc1ccc(OCC(=O)O)c(C(=O)O)c1)NC(=O)[C@H](Cc1ccccc1)NC(=O)C[S+]([O-])c1nc[nH]n1` (some centres undefined) as the compound, how does the “Control Uptake” value read?
Its value is 92%.

For `CCCCCNC(=O)[C@H](Cc1ccc(OCC(=O)O)c(C(=O)O)c1)NC(=O)[C@H](C)NC(=O)OC(C)(C)C`, which “Control Uptake” value is on record?
The value was 76%.

With `CCCCCNC(=O)[C@H](Cc1ccc(OCC(=O)O)c(C(=O)O)c1)NC(=O)[C@H](Cc1ccccc1)NC(=O)Cc1ccc(O)cc1` as the compound, how does the “Control Uptake” value read?
Its value is 96%.

For `CCCCCNC(=O)[C@H](Cc1ccc(OCC(=O)O)c(C(=O)O)c1)NC(=O)[C@H](Cc1ccccc1)NC(C)=O`, which “Control Uptake” value is on record?
The value was 95%.

With `CCCCCNC(=O)[C@H](Cc1ccc(OCC(=O)O)c(C(=O)O)c1)NC(=O)[C@H](COCOC)NC(=O)OC(C)(C)C` as the compound, how does the “Control Uptake” value read?
Its value is 70%.

Biological target: T1, Tyrosine-protein phosphatase non-receptor type 11 (Homo sapiens) (UniProt Q06124)
T1 sequence (whole entry): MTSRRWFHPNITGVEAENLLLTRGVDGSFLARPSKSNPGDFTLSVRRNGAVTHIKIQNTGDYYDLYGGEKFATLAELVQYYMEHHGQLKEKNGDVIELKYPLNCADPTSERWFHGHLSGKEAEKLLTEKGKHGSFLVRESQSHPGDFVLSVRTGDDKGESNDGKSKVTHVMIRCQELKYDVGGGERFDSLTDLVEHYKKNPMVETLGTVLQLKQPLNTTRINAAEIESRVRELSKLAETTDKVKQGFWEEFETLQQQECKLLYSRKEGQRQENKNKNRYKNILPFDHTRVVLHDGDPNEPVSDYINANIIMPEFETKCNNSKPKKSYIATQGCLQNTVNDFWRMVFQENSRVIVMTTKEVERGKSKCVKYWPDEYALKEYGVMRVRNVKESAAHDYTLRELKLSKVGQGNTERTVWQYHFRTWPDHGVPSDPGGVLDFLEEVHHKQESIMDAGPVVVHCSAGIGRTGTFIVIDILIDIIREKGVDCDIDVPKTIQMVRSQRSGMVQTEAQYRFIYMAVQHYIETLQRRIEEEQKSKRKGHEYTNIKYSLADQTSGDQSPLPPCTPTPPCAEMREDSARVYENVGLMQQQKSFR
Experiment: Inhibition of recombinant human phosphatase (SHP-2) at a concentration of 100 uM
Procedure, shortened: as §1

For `CCCCCNC(=O)[C@H](Cc1ccc(OCC(=O)O)c(C(=O)O)c1)NC(=O)[C@H](Cc1ccccc1)NC(=O)CSc1c[nH]nn1`, which inhibition is on record?
Its inhibition is 5%.

With `CCCCCNC(=O)[C@H](Cc1ccc(OCC(=O)O)c(C(=O)O)c1)NC(=O)[C@H](Cc1ccc(O)cc1)NC(=O)OC(C)(C)C` as the compound, how does the inhibition read?
Its inhibition is 5%.

With `CCCCCNC(=O)[C@H](Cc1ccc(OCC(=O)O)c(C(=O)O)c1)NC(=O)[C@H](Cc1ccccc1)NC(=O)C[S+]([O-])c1nc[nH]n1` (some centres undefined) as the compound, how does the inhibition read?
The inhibition was 17%.

With `CCCCCNC(=O)[C@H](Cc1ccc(OCC(=O)O)c(C(=O)O)c1)NC(=O)[C@H](C)NC(=O)OC(C)(C)C` as the compound, how does the inhibition read?
The inhibition was 5%.

With `CCCCCNC(=O)[C@H](Cc1ccc(OCC(=O)O)c(C(=O)O)c1)NC(=O)[C@H](Cc1ccccc1)NC(=O)Cc1ccc(O)cc1` as the compound, how does the inhibition read?
Its inhibition is 34%.

For `CCCCCNC(=O)[C@H](Cc1ccc(OCC(=O)O)c(C(=O)O)c1)NC(=O)[C@H](Cc1ccccc1)NC(C)=O`, which inhibition is on record?
Its inhibition is 13%.

Biological target: T2, Tyrosine-protein phosphatase non-receptor type 1 (Homo sapiens) (UniProt P18031)
T2 sequence (whole entry): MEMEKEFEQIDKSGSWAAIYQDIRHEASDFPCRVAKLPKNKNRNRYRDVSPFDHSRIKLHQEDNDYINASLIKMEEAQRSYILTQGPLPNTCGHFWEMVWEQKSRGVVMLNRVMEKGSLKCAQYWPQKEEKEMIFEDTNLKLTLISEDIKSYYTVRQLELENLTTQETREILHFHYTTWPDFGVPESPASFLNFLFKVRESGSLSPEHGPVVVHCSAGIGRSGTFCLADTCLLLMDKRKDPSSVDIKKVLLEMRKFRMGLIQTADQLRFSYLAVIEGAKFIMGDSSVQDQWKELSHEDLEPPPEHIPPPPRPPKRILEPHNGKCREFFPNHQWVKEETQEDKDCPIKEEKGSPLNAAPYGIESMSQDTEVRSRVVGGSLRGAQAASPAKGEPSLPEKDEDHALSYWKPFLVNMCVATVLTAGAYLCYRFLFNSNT
Experiment: Inhibitory activity against human protein tyrosine phosphatase 1B (PTP1B) at a concentration of 1 uM
Procedure, shortened: as §1

With `CCCCCNC(=O)[C@H](Cc1ccc(OCC(=O)O)c(C(=O)O)c1)NC(=O)[C@H](Cc1ccccc1)NC(=O)CSc1c[nH]nn1` as the compound, how does the inhibition read?
The inhibition was 49%.

For `CCCCCNC(=O)[C@H](Cc1ccc(OCC(=O)O)c(C(=O)O)c1)NC(=O)[C@H](Cc1ccc(O)cc1)NC(=O)OC(C)(C)C`, which inhibition is on record?
Its inhibition is 32%.

With `CCCCCNC(=O)[C@H](Cc1ccc(OCC(=O)O)c(C(=O)O)c1)NC(=O)[C@H](Cc1ccccc1)NC(=O)C[S+]([O-])c1nc[nH]n1` (some centres undefined) as the compound, how does the inhibition read?
Its inhibition is 40%.

Which inhibition does the source give for `CCCCCNC(=O)[C@H](Cc1ccc(OCC(=O)O)c(C(=O)O)c1)NC(=O)[C@H](C)NC(=O)OC(C)(C)C` here?
The inhibition was 8%.

For `CCCCCNC(=O)[C@H](Cc1ccc(OCC(=O)O)c(C(=O)O)c1)NC(=O)[C@H](Cc1ccccc1)NC(=O)Cc1ccc(O)cc1`, which inhibition is on record?
The inhibition was 46%.

For `CCCCCNC(=O)[C@H](Cc1ccc(OCC(=O)O)c(C(=O)O)c1)NC(=O)[C@H](Cc1ccccc1)NC(C)=O`, which inhibition is on record?
The inhibition was 28%.

With `CCCCCNC(=O)[C@H](Cc1ccc(OCC(=O)O)c(C(=O)O)c1)NC(=O)[C@H](COCOC)NC(=O)OC(C)(C)C` as the compound, how does the inhibition read?
Its inhibition is 16%.

Biological target: T2, Tyrosine-protein phosphatase non-receptor type 1 (Homo sapiens)
Experiment: Inhibitory activity against human protein tyrosine phosphatase 1B (PTP1B) at a concentration of 10 uM
Procedure, shortened: as §1

For `CCCCCNC(=O)[C@H](Cc1ccc(OCC(=O)O)c(C(=O)O)c1)NC(=O)[C@H](Cc1ccccc1)NC(=O)CSc1c[nH]nn1`, which inhibition is on record?
The inhibition was 88%.

For `CCCCCNC(=O)[C@H](Cc1ccc(OCC(=O)O)c(C(=O)O)c1)NC(=O)[C@H](Cc1ccc(O)cc1)NC(=O)OC(C)(C)C`, which inhibition is on record?
Its inhibition is 81%.

With `CCCCCNC(=O)[C@H](Cc1ccc(OCC(=O)O)c(C(=O)O)c1)NC(=O)[C@H](Cc1ccccc1)NC(=O)C[S+]([O-])c1nc[nH]n1` (some centres undefined) as the compound, how does the inhibition read?
Its inhibition is 85%.

With `CCCCCNC(=O)[C@H](Cc1ccc(OCC(=O)O)c(C(=O)O)c1)NC(=O)[C@H](C)NC(=O)OC(C)(C)C` as the compound, how does the inhibition read?
Its inhibition is 43%.

Which inhibition does the source give for `CCCCCNC(=O)[C@H](Cc1ccc(OCC(=O)O)c(C(=O)O)c1)NC(=O)[C@H](Cc1ccccc1)NC(=O)Cc1ccc(O)cc1` here?
The inhibition was 88%.

With `CCCCCNC(=O)[C@H](Cc1ccc(OCC(=O)O)c(C(=O)O)c1)NC(=O)[C@H](Cc1ccccc1)NC(C)=O` as the compound, how does the inhibition read?
The inhibition was 77%.

Which inhibition does the source give for `CCCCCNC(=O)[C@H](Cc1ccc(OCC(=O)O)c(C(=O)O)c1)NC(=O)[C@H](COCOC)NC(=O)OC(C)(C)C` here?
Its inhibition is 51%.
